Drawing on ChEMBL document CHEMBL3352207, “Kinase domain inhibition of leucine rich repeat kinase 2 (LRRK2) using a [1,2,4]triazolo[4,3-b]pyridazine scaffold” (Bioorg Med Chem Lett, 2014), this text covers Cmax, AUC and Kp for 1 compound.

Usually Cmax stands for the highest concentration seen after dosing. Usually AUC stands for the area under the concentration-time curve, a measure of exposure. As usually defined, the Kp is the ratio of the level in a tissue or fluid to that in plasma or blood.

Structures are written as SMILES.

Data set [1] in a line: Cmax in mouse at 300 mg/kg/day, po for 14 days. It counts as ADME, organism-based. On the set-up: dose 300 mg/kg/day, route oral. The following applies: in vivo. A digest of the protocol:
(§1)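 Mice were dosed orally at 0, 30 and 300 mg/kg/day for 14 days, 5 males per dose group, in a PK/PD study.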

Data set [2] in a line: AUC (0 to 24 hrs) in mouse at 300 mg/kg/day, po for 14 days. It counts as ADME, organism-based. On the set-up: time < 24 hr, dose 300 mg/kg/day, route oral. The note with it: plasma. A digest of the protocol:
as §1

Data set [3] can be described thus: Cmax in mouse at 30 mg/kg/day, po for 14 days. Format: ADME, organism-based. On the set-up: dose 30 mg/kg/day, route oral. The following applies: in vivo. A digest of the protocol:
as §1

Data set [4] in a line: Ratio of drug level in kidney to plasma of LRRK2 G2019S transgenic mouse kidney at 30 to 300 mg/kg/day. The note with it: kidney and plasma.
Data set [5] is described as follows: Ratio of AUC (0 to tlast) in brain to plasma of rat at 10 mg/kg. Format: ADME, organism-based. On the set-up: dose 10 mg/kg. The note with it: brain and plasma.
Data set [6] is described as follows: AUC (0 to 24 hrs) in mouse at 30 mg/kg/day, po for 14 days. Format: ADME, organism-based. On the set-up: dose 30 mg/kg/day, time < 24 hr, route oral. The following applies: plasma. Summed up:
as §1

For `COc1ccc(OC)c(Sc2ccc3nnc(-c4cnn(C)c4)n3n2)c1`, the results for the Cmax in data set [1] and in data set [3] were 12900 ng/mL and 200 ng/mL, respectively. The exposure (AUC) at 24 h in data set [2] stood at 20900 ng·h/mL; in data set [6], 350 ng·h/mL. In addition, the values for the Kp in data set [4] and in data set [5] were 2 and 0.14, respectively.
